Source: ChEMBL document CHEMBL1134337, “Behavioral approach to nondyskinetic dopamine antagonists: identification of seroquel” (J Med Chem, 2001)

system: Mus musculus; assay: Antagonism of apomorphine induced climbing was determined in female swiss -Webster mice after (po) administration of 5 mg/kg; type: functional; conditions: not given
Outline: (§1)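 Female Swiss-Webster mice (about 20 g) were fasted about 24 h, then given test compound or vehicle ip or po (N = 20 per group). Vehicle was 0.5% w/w hydroxypropylmethylcellulose with 0.1% w/w Tween 80 in water. After 30 min, mice received apomorphine HCl 1.25 mg/kg sc. At 13 min, each mouse was watched for 1 min; score was mean of highest and lowest rung of 27. Groups were compared with vehicle by Student's t-test.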

| SMILES | Activity |
| --- | --- |
| CN1CCN(C2=Nc3ccccc3Cc3ccccc32)CC1 [PERLAPINE] | 20 |

system: Mus musculus; assay: Antagonism of apomorphine induced climbing was determined in female swiss -Wbster mice after (ip) administration of 20 mg/kg; type: functional; conditions: not given; outline: as §1

| SMILES | Activity |
| --- | --- |
| OCCOCCN1CCN(C2=Nc3cc(Cl)ccc3Sc3ccccc32)CC1 | 12 |
| OCCOCCN1CCN(C2=Nc3cc(Cl)ccc3Cc3sccc32)CC1 | 1 |
| OCCOCCN1CCN(C2=Nc3cc(Cl)ccc3Cc3ccccc32)CC1 | 19 |
| OCCOCCN1CCN(C2=Nc3ccc(O)cc3Cc3ccccc32)CC1 | 21 |

system: Mus musculus; assay: Antagonism of apomorphine induced climbing was determined in female swiss -Wbster mice after (ip) administration of 80 mg/kg; type: functional; conditions: not given; outline: as §1

| SMILES | Activity |
| --- | --- |
| OCCOCCN1CCN(C2=Nc3cc(Cl)ccc3Sc3ccccc32)CC1 | 0 |
| OCCOCCN1CCN(C2=Nc3cc(Cl)ccc3Cc3sccc32)CC1 | 3 |
| OCCOCCN1CCN(C2=Nc3cc(Cl)ccc3Cc3ccccc32)CC1 | 2 |
| OCCOCCN1CCN(C2=Nc3ccc(O)cc3Cc3ccccc32)CC1 | 2 |

system: not listed separately; assay: Number of animals showing dyskinesias was determined in haloperidol sensitized 2 cebus monkeys after (po) administration of 80 mg/kg; type: functional; conditions: not given
Outline: (§2)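 Adult female and male Cebus monkeys sensitized with oral haloperidol 1 mg/kg once per week until dyskinetic reactions occurred. Test drug given orally (2 mL/kg) in 0.5% w/w hydroxypropylmethylcellulose with 0.1% w/w Tween 80 in distilled water, at least 2 weeks between treatments. Two observers watched continuously for 6-7 h, recording reaction type and severity every 30 min. Score is monkeys with dyskinesias/monkeys tested.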

| SMILES | No of monkeys |
| --- | --- |
| OCCOCCN1CCN(C2=Nc3cc(Cl)ccc3Cc3ccccc32)CC1 | 0 |

system: Mus musculus; assay: Antagonism of apomorphine induced climbing was determined in female swiss -Webster mice after (ip) administration of 20 mg/kg; type: functional; conditions: not given; outline: as §1

| SMILES | Activity |
| --- | --- |
| CN1CCN(C2=Nc3ccccc3Cc3ccccc32)CC1 [PERLAPINE] | 0 |

system: not listed separately; assay: Number of animals showing dyskinesias was determined in haloperidol sensitized 2 cebus monkeys after (po) administration of 40 mg/kg; type: functional; conditions: not given; outline: as §2

| SMILES | No of monkeys |
| --- | --- |
| OCCOCCN1CCN(C2=Nc3cc(Cl)ccc3Cc3ccccc32)CC1 | 0 |

system: Mus musculus; assay: Antagonism of apomorphine induced climbing was determined in female swiss -Wbster mice after (ip) administration of 40 mg/kg; type: functional; conditions: not given; outline: as §1

| SMILES | Activity |
| --- | --- |
| OCCOCCN1CCN(C2=Nc3cc(Cl)ccc3Sc3ccccc32)CC1 | 8 |
| OCCOCCN1CCN(C2=Nc3cc(Cl)ccc3Cc3sccc32)CC1 | 2 |
| OCCOCCN1CCN(C2=Nc3cc(Cl)ccc3Cc3ccccc32)CC1 | 6 |
| OCCOCCN1CCN(C2=Nc3ccc(O)cc3Cc3ccccc32)CC1 | 17 |

system: Mus musculus; assay: Antagonism of apomorphine induced climbing was determined in female swiss -Webster mice after (p.o.) +SKF525A administration of 5 mg/kg; type: functional; conditions: route oral; outline: as §1

| SMILES | Activity |
| --- | --- |
| CN1CCN(C2=Nc3ccccc3Cc3ccccc32)CC1 [PERLAPINE] | 24 |

system: Mus musculus; assay: Antagonism of apomorphine induced swimming was determined in female swiss -Wbster mice after (po) administration of 20 mg/kg; type: functional; conditions: not given

| SMILES | Activity |
| --- | --- |
| OCCOCCN1CCN(C2=Nc3cc(Cl)ccc3Sc3ccccc32)CC1 | 1 |
| OCCOCCN1CCN(C2=Nc3ccc(O)cc3Cc3ccccc32)CC1 | 1 |

target: D(2) dopamine receptor (Rattus norvegicus) (UniProt P61169); assay: Binding affinity at dopamine receptor D2 from rat by spiropiperidone displacement.; conditions: not given
Outline: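 D2 receptor binding was read as % displacement of spiropiperidone, with test compound at 1000 nM unless stated otherwise. IC50 values used at least five concentrations per compound in triplicate. Each value is the mean of two replicate experiments differing by 5% or less.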

Sequence of D(2) dopamine receptor (Rattus norvegicus) (P61169 whole entry): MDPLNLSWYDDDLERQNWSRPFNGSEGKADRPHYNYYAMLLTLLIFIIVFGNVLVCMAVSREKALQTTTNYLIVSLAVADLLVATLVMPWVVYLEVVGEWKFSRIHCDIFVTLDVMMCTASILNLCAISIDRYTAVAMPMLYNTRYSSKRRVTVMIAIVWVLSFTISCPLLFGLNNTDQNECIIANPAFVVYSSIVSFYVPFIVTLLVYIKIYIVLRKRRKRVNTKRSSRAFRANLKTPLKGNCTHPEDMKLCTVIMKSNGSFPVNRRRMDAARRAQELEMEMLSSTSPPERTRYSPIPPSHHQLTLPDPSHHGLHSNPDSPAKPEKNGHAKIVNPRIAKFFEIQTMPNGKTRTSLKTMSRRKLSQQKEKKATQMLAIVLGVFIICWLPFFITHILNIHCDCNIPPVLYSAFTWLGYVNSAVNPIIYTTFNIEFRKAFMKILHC

| % displacement of spiropiperidone [%] | SMILES |
| --- | --- |
| 58 | OCCOCCN1CCN(C2=Nc3cc(Cl)ccc3Sc3ccccc32)CC1 |
| 60 | OCCOCCN1CCN(C2=Nc3cc(Cl)ccc3Cc3sccc32)CC1 |
| 25 | OCCOCCN1CCN(C2=Nc3ccc(O)cc3Cc3ccccc32)CC1 |

system: Mus musculus; assay: Antagonism of apomorphine induced swimming was determined in female swiss -Wbster mice after (po) administration of 80 mg/kg; type: functional; conditions: not given

| SMILES | Activity |
| --- | --- |
| OCCOCCN1CCN(C2=Nc3cc(Cl)ccc3Sc3ccccc32)CC1 | 1 |
| OCCOCCN1CCN(C2=Nc3cc(Cl)ccc3Cc3ccccc32)CC1 | 2 |
| OCCOCCN1CCN(C2=Nc3ccc(O)cc3Cc3ccccc32)CC1 | 3 |

system: not listed separately; assay: Number of animals showing dyskinesias was determined in haloperidol sensitized 12 cebus monkeys after (po) administration of 80 mg/kg; type: functional; conditions: not given; outline: as §2

| SMILES | No of monkeys |
| --- | --- |
| OCCOCCN1CCN(C2=Nc3cc(Cl)ccc3Sc3ccccc32)CC1 | 0 |

system: Mus musculus; assay: Antagonism of apomorphine induced climbing was determined in female swiss -Webster mice after (ip) administration of 2.5 mg/kg; type: functional; conditions: not given; outline: as §1

| SMILES | Activity |
| --- | --- |
| CN1CCN(C2=Nc3ccccc3Cc3ccccc32)CC1 [PERLAPINE] | 9 |

system: Mus musculus; assay: Antagonism of apomorphine induced climbing was determined in female swiss -Webster mice after (po) administration of 10 mg/kg; type: functional; conditions: not given; outline: as §1

| SMILES | Activity |
| --- | --- |
| CN1CCN(C2=Nc3ccccc3Cc3ccccc32)CC1 [PERLAPINE] | 9 |

system: not listed separately; assay: Number of animals showing dyskinesias was determined in haloperidol sensitized 2 cebus monkeys after (po) administration of 20 mg/kg; type: functional; conditions: not given; outline: as §2

| SMILES | No of monkeys |
| --- | --- |
| OCCOCCN1CCN(C2=Nc3cc(Cl)ccc3Sc3ccccc32)CC1 | 0 |
| OCCOCCN1CCN(C2=Nc3cc(Cl)ccc3Cc3sccc32)CC1 | 1 |
| OCCOCCN1CCN(C2=Nc3cc(Cl)ccc3Cc3ccccc32)CC1 | 0 |

system: not listed separately; assay: Number of animals showing dyskinesias was determined in haloperidol sensitized 4 cebus monkeys after (po) administration of 40 mg/kg; type: functional; conditions: not given; outline: as §2

| SMILES | No of monkeys |
| --- | --- |
| OCCOCCN1CCN(C2=Nc3cc(Cl)ccc3Sc3ccccc32)CC1 | 0 |

system: Mus musculus; assay: Antagonism of apomorphine induced climbing was determined in female swiss -Wbster mice after (po) administration of 40 mg/kg; type: functional; conditions: not given; outline: as §1

| SMILES | Activity |
| --- | --- |
| OCCOCCN1CCN(C2=Nc3cc(Cl)ccc3Sc3ccccc32)CC1 | 24 |
| OCCOCCN1CCN(C2=Nc3cc(Cl)ccc3Cc3ccccc32)CC1 | 26 |
| OCCOCCN1CCN(C2=Nc3ccc(O)cc3Cc3ccccc32)CC1 | 17 |

system: Mus musculus; assay: Antagonism of apomorphine induced climbing was determined in female swiss -Webster mice after (ip) administration of 5 mg/kg; type: functional; conditions: not given; outline: as §1

| SMILES | Activity |
| --- | --- |
| CN1CCN(C2=Nc3ccccc3Cc3ccccc32)CC1 [PERLAPINE] | 9 |

system: Mus musculus; assay: Antagonism of apomorphine induced climbing was determined in female swiss -Webster mice after (po) administration of 20 mg/kg; type: functional; conditions: not given; outline: as §1

| SMILES | Activity |
| --- | --- |
| CN1CCN(C2=Nc3ccccc3Cc3ccccc32)CC1 [PERLAPINE] | 2 |

system: Mus musculus; assay: Antagonism of apomorphine induced climbing was determined in female swiss -Webster mice after (p.o.) +SKF525A administration of 10 mg/kg; type: functional; conditions: route oral; outline: as §1

| SMILES | Activity |
| --- | --- |
| CN1CCN(C2=Nc3ccccc3Cc3ccccc32)CC1 [PERLAPINE] | 20 |

system: Mus musculus; assay: Antagonism of apomorphine induced climbing was determined in female swiss -Webster mice after (ip) administration of 10 mg/kg; type: functional; conditions: not given; outline: as §1

| SMILES | Activity |
| --- | --- |
| CN1CCN(C2=Nc3ccccc3Cc3ccccc32)CC1 [PERLAPINE] | 7 |

system: Mus musculus; assay: Antagonism of apomorphine induced climbing was determined in female swiss -Webster mice after (p.o.) +SKF525A administration of 20 mg/kg; type: functional; conditions: route oral; outline: as §1

| SMILES | Activity |
| --- | --- |
| CN1CCN(C2=Nc3ccccc3Cc3ccccc32)CC1 [PERLAPINE] | 16 |

system: Mus musculus; assay: Antagonism of apomorphine induced swimming was determined in female swiss -Wbster mice after (po) administration of 40 mg/kg; type: functional; conditions: not given

| SMILES | Activity |
| --- | --- |
| OCCOCCN1CCN(C2=Nc3cc(Cl)ccc3Sc3ccccc32)CC1 | 1 |
| OCCOCCN1CCN(C2=Nc3cc(Cl)ccc3Cc3ccccc32)CC1 | 1 |
| OCCOCCN1CCN(C2=Nc3ccc(O)cc3Cc3ccccc32)CC1 | 1 |

system: Mus musculus; assay: Antagonism of apomorphine induced climbing was determined in female swiss -Wbster mice after (ip) administration of 10 mg/kg; type: functional; conditions: not given; outline: as §1

| SMILES | Activity |
| --- | --- |
| OCCOCCN1CCN(C2=Nc3cc(Cl)ccc3Sc3ccccc32)CC1 | 20 |
| OCCOCCN1CCN(C2=Nc3cc(Cl)ccc3Cc3sccc32)CC1 | 20 |

system: Mus musculus; assay: Antagonism of apomorphine induced climbing was determined in female swiss -Wbster mice after (po) administration of 20 mg/kg; type: functional; conditions: not given; outline: as §1

| SMILES | Activity |
| --- | --- |
| OCCOCCN1CCN(C2=Nc3cc(Cl)ccc3Sc3ccccc32)CC1 | 25 |
| OCCOCCN1CCN(C2=Nc3ccc(O)cc3Cc3ccccc32)CC1 | 24 |

target: D(2) dopamine receptor (Rattus norvegicus, UniProt P61169); assay: Inhibition of spiropiperidone binding at dopamine receptor D2 of rat.; conditions: not given
Sequence (P61169 whole entry): as above

| IC50 [nM] | SMILES |
| --- | --- |
| 2700 | CN1CCN(C2=Nc3ccccc3Cc3ccccc32)CC1 [PERLAPINE] |
| 1000 | OCCOCCN1CCN(C2=Nc3cc(Cl)ccc3Cc3ccccc32)CC1 |

system: Mus musculus; assay: Antagonism of apomorphine induced climbing was determined in female swiss -Wbster mice after (po) administration of 80 mg/kg; type: functional; conditions: not given; outline: as §1

| SMILES | Activity |
| --- | --- |
| OCCOCCN1CCN(C2=Nc3cc(Cl)ccc3Sc3ccccc32)CC1 | 16 |
| OCCOCCN1CCN(C2=Nc3cc(Cl)ccc3Cc3ccccc32)CC1 | 1 |
| OCCOCCN1CCN(C2=Nc3ccc(O)cc3Cc3ccccc32)CC1 | 10 |
